Results from article PMC4887451 (Natural product communications, 2015).
≈ marks a conversion by molar mass, not a printed value.

Key:
Format in all cases: cell-based
[1] = system: Candida glabrata ATCC 90030; experiment: antifungal screening; conditions: Nakaseomyces glabratus, ATCC90030, read-out: IC50 against Candida glabrata
In short: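 Tested alongside C. albicans ATCC 90028, C. krusei ATCC 6258, Cryptococcus neoformans ATCC 90113 and Aspergillus fumigatus ATCC 204305, following a previously described procedure. IC50 derived by curve fitting. Amphotericin B was the positive control.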

[2] = system: Trypanosoma brucei brucei; experiment: antitrypanosomal Alamar Blue assay on Trypanosoma brucei trypomastigotes
In short: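 Trypomastigote cultures of T. brucei brucei exposed to test compound, with viability read by Alamar Blue. DFMO served as positive control.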

[3] = system: chloroquine-sensitive (D6) Plasmodium falciparum; experiment: antiplasmodial screening by plasmodial LDH activity, D6 strain; conditions: for selectivity index (SI), ratio of VERO IC50 to D6 IC50: VERO mammalian cell line
[4] = system: chloroquine-resistant (W2) Plasmodium falciparum; experiment: antiplasmodial screening by plasmodial LDH activity, W2 strain; conditions: for selectivity index (SI), ratio of VERO IC50 to W2 IC50: VERO mammalian cell line

O=c1c(O)c(-c2ccc(O)c(O)c2)oc2cc(O)cc(O)c12 [Compound 16, quercetin]
IC50 [1]: 8.66 mg/L (≈ 28.7 µM)

C[C@@H]1[C@H](O)[C@@H](C)/C=C/C=C/C=C/C=C/C=C/C=C/C=C/[C@H](O[C@@H]2O[C@H](C)[C@@H](O)[C@H](N)[C@@H]2O)C[C@@H]2O[C@](O)(C[C@@H](O)C[C@@H](O)[C@H](O)CC[C@@H](O)C[C@@H](O)CC(=O)O[C@H]1C)C[C@H](O)[C@H]2C(=O)O [AMB, amphotericin B, reference compound]
IC50 [1]: 0.34 mg/L (≈ 0.368 µM)

C[C@@H]1O[C@@H](Oc2cc(O)c3c(=O)c(O)c(-c4ccc(O)c(O)c4)oc3c2)[C@H](O)[C@H](O)[C@H]1O [Compound 15, quercetin-7-O-α-L-rhamnopyranoside]
IC50, trypanocidal activity against Trypanosoma brucei brucei [2]: 9.02 mg/L (≈ 20.1 µM)
IC90, trypanocidal activity against Trypanosoma brucei brucei [2]: > 10 mg/L

C=C[C@]1(C)CC[C@H](C(C)(C)O[C@@H]2O[C@H](CO[C@@H]3OC[C@@H](O)[C@H](O)[C@H]3O)[C@@H](O)[C@H](O)[C@H]2O)O1 (relative stereo) [Compound 9, (3S, 6R) cis-linalool 3,6 oxide, O-β-D-xylopyranosyl-(1″→6′)-β-D-glucopyranoside]
IC50, trypanocidal activity against Trypanosoma brucei brucei [2]: 8.18 mg/L (≈ 17.6 µM)
IC90, trypanocidal activity against Trypanosoma brucei brucei [2]: > 10 mg/L

CCN(CC)CCCC(C)Nc1ccnc2cc(Cl)ccc12 (centres unmarked) [chloroquine, reference compound]
selectivity index (SI), ratio of VERO IC50 to D6 IC50 [3]: > 9
selectivity index (SI), ratio of VERO IC50 to W2 IC50 [4]: > 2.1

NCCCC(N)(C(=O)O)C(F)F (centres unmarked) [DFMO, difluoromethylornithine, reference compound]
IC50, trypanocidal activity against Trypanosoma brucei brucei [2]: 2.30 mg/L (≈ 12.6 µM)
IC90, trypanocidal activity against Trypanosoma brucei brucei [2]: 5.20 mg/L (≈ 28.5 µM)

COC(=O)C1(O)CC(O)C(OC(=O)/C=C/c2ccc(O)c(O)c2)C(OC(=O)/C=C/c2ccc(O)c(O)c2)C1 (centres unmarked) [Compound 20, 4,5-dicaffeoyl quinic acid methyl ester]
selectivity index (SI), ratio of VERO IC50 to D6 IC50 [3]: > 1.4
IC50 against chloroquine-sensitive (D6) Plasmodium falciparum ([3]; plasmodial LDH activity): 3.29 mg/L (≈ 6.2 µM)
selectivity index (SI), ratio of VERO IC50 to W2 IC50 [4]: > 1
IC50 against chloroquine-resistant (W2) Plasmodium falciparum ([4]; plasmodial LDH activity): 4.53 mg/L (≈ 8.54 µM)
